Holding throughout (type): functional
In one assay the test system is SR. The assay is described as follows: Growth inhibition of human SR cells incubated for 48 hrs by sulforhodamine B assay. The method in brief: (§1)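 NCI-60 screen run at NCI. Cells grown in RPMI medium with 5% FBS and 2 mM L-glutamine, plated at 5,000–40,000 cells/well, and preincubated 24 h at 37 °C. Time-zero plates were TCA-fixed. Compounds came from DMSO stocks and were tested at five concentrations from 10^-4 to 10^-8 M for 48 h. Cells were then TCA-fixed, stained with 0.4% SRB, and OD read at 515 nm. GI50 is the concentration giving a 50% reduction in net protein increase versus control.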
Background: The SRB assay estimates cell density from bound dye.

For the next assay, the system named is EKVX. The assay is described as follows: Growth inhibition of human EKVX cells incubated for 48 hrs by sulforhodamine B assay. Put shortly: (§2)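 NCI-60 screen. Compounds were dosed at five concentrations spanning 10^-4 to 10^-8 M for 48 h at 37 °C. Cells were TCA-fixed, stained with 0.4% SRB and read at 515 nm against time-zero and vehicle controls. GI50 is the concentration giving a 50% reduction in net protein increase.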

The next assay relates to HOP-62. Kind of assay: Growth inhibition of human HOP62 cells incubated for 48 hrs by sulforhodamine B assay. The conditions noted are these: HOP-62, 48 h. Put shortly: as §2
In the next assay the test system is COLO 205. Kind of assay: Growth inhibition of human COLO205 cells incubated for 48 hrs by sulforhodamine B assay. The following applies: COLO 205, 48 h. The method in brief: as §2
The next assay concerns SW-620. Kind of assay: Growth inhibition of human SW620 cells incubated for 48 hrs by sulforhodamine B assay. The following applies: SW-620, 48 h. Put shortly:
as §1

In another assay the test system is SNB-75. Kind of assay: Growth inhibition of human SNB75 cells incubated for 48 hrs by sulforhodamine B assay. The following applies: SNB-75, 48 h. The method in brief:
as §1

A further assay deals with M14. Kind of assay: Growth inhibition of human M14 cells incubated for 48 hrs by sulforhodamine B assay. The conditions noted are these: M14, 48 h. The method in brief: as §2
The subject of a further assay is MDA-MB-435. Kind of assay: Growth inhibition of human MDA-MB-435 cells incubated for 48 hrs by sulforhodamine B assay. The following applies: MDA-MB-435, 48 h. The method in brief:
as §2

A further assay concerns SK-MEL-2. The assay is described as follows: Growth inhibition of human SK-MEL-2 cells incubated for 48 hrs by sulforhodamine B assay. The following applies: SK-MEL-2, 48 h. Put shortly:
as §2

Another assay deals with SK-MEL-5. The assay is described as follows: Growth inhibition of human SK-MEL-5 cells incubated for 48 hrs by sulforhodamine B assay. The conditions noted are these: SK-MEL-5, 48 h. The method in brief: as §2
The subject of the next assay is IGROV-1. Kind of assay: Growth inhibition of human IGROV1 cells incubated for 48 hrs by sulforhodamine B assay. The following applies: IGROV-1, 48 h. The method in brief: as §2
In the next assay the test system is OVCAR-3. The assay is described as follows: Growth inhibition of human OVCAR3 cells incubated for 48 hrs by sulforhodamine B assay. The following applies: OVCAR-3, 48 h. The method in brief:
as §2

The next assay has as its system OVCAR-4. The assay is described as follows: Growth inhibition of human OVCAR4 cells incubated for 48 hrs by sulforhodamine B assay. The following applies: OVCAR-4, 48 h. Put shortly:
as §2

The subject of the next assay is 786-0. Kind of assay: Growth inhibition of human 786-0 cells incubated for 48 hrs by sulforhodamine B assay. The following applies: 786-0, 48 h. Put shortly:
as §2

The subject of the next assay is ACHN. The assay is described as follows: Growth inhibition of human ACHN cells incubated for 48 hrs by sulforhodamine B assay. The method in brief: as §2
The test system of the next assay is TK-10. The assay is described as follows: Growth inhibition of human TK10 cells incubated for 48 hrs by sulforhodamine B assay. The following applies: TK-10, 48 h. The method in brief: as §1
In a further assay the test system is PC-3. Kind of assay: Growth inhibition of human PC3 cells incubated for 48 hrs by sulforhodamine B assay. The conditions noted are these: PC-3, 48 h. Put shortly:
as §2

The subject of a further assay is DU-145. Kind of assay: Growth inhibition of human DU145 cells incubated for 48 hrs by sulforhodamine B assay. The following applies: DU-145, 48 h. Put shortly: as §2
A further assay has as its system MDA-MB-231. Kind of assay: Growth inhibition of human MDA-MB-231/ATCC cells incubated for 48 hrs by sulforhodamine B assay. The conditions noted are these: MDA-MB-231, 48 h. Put shortly:
as §2

The subject of another assay is Hs-578T. Kind of assay: Growth inhibition of human Hs 578T cells incubated for 48 hrs by sulforhodamine B assay. The method in brief: as §2
The next assay concerns BT-549. The assay is described as follows: Growth inhibition of human BT549 cells incubated for 48 hrs by sulforhodamine B assay. The conditions noted are these: BT-549, 48 h. The method in brief: as §2
A further assay relates to T47D. The assay is described as follows: Growth inhibition of human T47D cells incubated for 48 hrs by sulforhodamine B assay. Put shortly:
as §1

The test system of a further assay is MDA-MB-468. Kind of assay: Growth inhibition of human MDA-MB-468 cells incubated for 48 hrs by sulforhodamine B assay. The following applies: MDA-MB-468, 48 h. The method in brief:
as §2

A short description of assay [1]: Potency index, ratio of melampomagnolide-B EC50 to compound EC50 for human M9-ENL1 cells. The method in brief:
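M9-ENL1 AML cells, derived by MLL-ENL transduction of human blood cells, were plated at 10^6 cells/mL in alpha-MEM with 5% human plasma, 20% FBS, SCF, IL-3, IL-7 and FLT3 ligand. Exposure was 24 h. Non-apoptotic (Annexin V/7-AAD double-negative) fraction was normalized to vehicle, in triplicate, to give EC50. PTL and MMB were run as reference controls.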

For `C=C1C(=O)O[C@@H]2[C@H]3O[C@]3(C)CC/C=C(/COC(=O)c3cc4ccccc4o3)CC[C@@H]12`, the 50% growth inhibitory concentration (GI50) (in general, the concentration that inhibits growth by half) came out at 1150 nM in the assay with SR; 2020 nM with EKVX; 2480 nM in the assay on HOP-62; 1550 nM with COLO 205; 660 nM in the assay on SW-620; 1340 nM in the assay on SNB-75. Further, the GI50 amounted to 1430 nM with M14; 1430 nM in the assay with MDA-MB-435; 1770 nM in the assay on SK-MEL-2; 1520 nM in the assay with SK-MEL-5; 1390 nM in the assay with IGROV-1; 480 nM in the assay on OVCAR-3. Further, the GI50 with OVCAR-4 was determined as 1560 nM; in the assay with 786-0, 1810 nM; in the assay on ACHN, 1440 nM; in the assay on TK-10, 3010 nM; in the assay on PC-3 it was 1760 nM; in the assay with DU-145 it was 1180 nM. Also, the GI50 worked out at 1640 nM in the assay on MDA-MB-231; 2910 nM in the assay on Hs-578T; 1480 nM in the assay with BT-549; 1350 nM with T47D; 1500 nM in the assay on MDA-MB-468. Besides, the “Ratio IC50” value in assay [1] is listed as 2 - 20.

For the compound `C=C1C(=O)O[C@@H]2[C@H]3O[C@]3(C)CC/C=C(/COC(=O)c3c[nH]c4ccccc34)CC[C@@H]12`, the GI50 in the assay on SR is 280 nM; with EKVX it was 310 nM; with HOP-62, 820 nM; with COLO 205, 240 nM; in the assay on SW-620, 230 nM; with SNB-75, 200 nM. For the same compound, the 50% growth inhibitory concentration (GI50) in the assay on M14 was 220 nM; with MDA-MB-435, 240 nM; in the assay on SK-MEL-2, 230 nM; in the assay with SK-MEL-5 it was 200 nM; in the assay with IGROV-1, 250 nM; in the assay on OVCAR-3, 200 nM. Further, the 50% growth inhibitory concentration (GI50) was found to be 250 nM with OVCAR-4; 320 nM in the assay on 786-0; 210 nM with ACHN; 280 nM in the assay with TK-10; 380 nM in the assay on PC-3; 380 nM with DU-145. For the same compound, the GI50 worked out at 190 nM in the assay on MDA-MB-231; 610 nM in the assay on Hs-578T; 170 nM with BT-549; 400 nM in the assay with T47D; 190 nM in the assay with MDA-MB-468. In addition, the “Ratio IC50” value in [1] is listed as 2 - 20.

With `C=C1C(=O)O[C@@H]2[C@H]3O[C@]3(C)CC/C=C(/COC(=O)CCCc3c[nH]c4ccccc34)CC[C@@H]12`, the 50% growth inhibitory concentration (GI50) in the assay on SR was 1730 nM; in the assay with EKVX, 2020 nM; in the assay with HOP-62, 6540 nM; in the assay on COLO 205, 1860 nM; in the assay with SW-620 it was 1840 nM; in the assay on SNB-75, 12600 nM. The GI50 was found to be 1660 nM in the assay with M14; 1730 nM in the assay with MDA-MB-435; 1960 nM in the assay on SK-MEL-2; 1740 nM with SK-MEL-5; 1630 nM with IGROV-1; 1530 nM with OVCAR-3. Also, the GI50 with OVCAR-4 amounted to 1660 nM; in the assay on 786-0, 1600 nM; in the assay with TK-10, 1640 nM; with PC-3, 1920 nM; with DU-145, 1670 nM; in the assay with MDA-MB-231, 1780 nM. The 50% growth inhibitory concentration (GI50) in the assay with Hs-578T stood at 3190 nM; with BT-549, 1370 nM; in the assay with T47D it was 2170 nM; with MDA-MB-468, 1760 nM. Also, the “Ratio IC50” value in assay [1] is 2 - 20.

The values are drawn from ChEMBL document CHEMBL4138104, “Indole carboxylic acid esters of melampomagnolide B are potent anticancer agents against both hematological and solid tumor cells” (Eur J Med Chem, 2017).
